Test results from ChEMBL document CHEMBL1137710, “Synthesis and in vitro antitumor activity of new quinoxaline derivatives” (2009).

Columns and labels:
Format in all cases: functional
NCI-H23 = assay: Growth inhibition of human NCI-H23 cells after 48 hrs by sulforhodamine B assay; settings: NCI-H23, 48 h
In short: (§1)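 NCI 60-human-tumor-cell-line panel, with compounds tested over a 5-log dose range. Values are taken from dose-response curves as log10 molar concentrations: GI50 is 50% net growth inhibition, TGI is total growth inhibition, and LC50 is 50% net cell death.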

HCT-116 = assay: Growth inhibition of human HCT116 cells after 48 hrs by sulforhodamine B assay; settings: HCT-116, 48 h; in short: as §1
[1] = Growth inhibition of human […] cells after 48 hrs by sulforhodamine B assay; in short: as §1
M14 = assay: Growth inhibition of human M14 cells after 48 hrs by sulforhodamine B assay; settings: M14, 48 h; in short: as §1
TK-10 = assay: Growth inhibition of human TK10 cells after 48 hrs by sulforhodamine B assay; settings: TK-10, 48 h
In short: (§2)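 Run in the NCI 60-human-tumour-cell-line panel, tested over a 5-log dose range. Dose–response curves gave three values per cell line, each as a log10 molar concentration: GI50 (50% inhibition of net cell growth), TGI (total inhibition of net growth) and LC50 (50% net cell death). The mean graph midpoint is the arithmetic mean over all lines, with insensitive lines entered at the highest concentration tested.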

OVCAR-5 = assay: Growth inhibition of human OVCAR5 cells after 48 hrs by sulforhodamine B assay; settings: OVCAR-5, 48 h; in short: as §1
SNB-19 = assay: Growth inhibition of human SNB19 cells after 48 hrs by sulforhodamine B assay; settings: SNB-19, 48 h; in short: as §2
MDA-MB-435 = assay: Growth inhibition of human MDA-MB-435 cells after 48 hrs by sulforhodamine B assay; settings: MDA-MB-435, 48 h; in short: as §1
PC-3 = assay: Growth inhibition of human PC3 cells after 48 hrs by sulforhodamine B assay; settings: PC-3, 48 h; in short: as §1
MDA-MB-231 = assay: Growth inhibition of human MDA-MB-231 cells after 48 hrs by sulforhodamine B assay; settings: MDA-MB-231, 48 h; in short: as §1
CAKI-1 = assay: Growth inhibition of human Caki1 cells after 48 hrs by sulforhodamine B assay; settings: CAKI-1, 48 h; in short: as §1
SF-295 = assay: Growth inhibition of human SF295 cells after 48 hrs by sulforhodamine B assay; settings: SF-295, 48 h; in short: as §1
786-0 = assay: Growth inhibition of human 786-0 cells after 48 hrs by sulforhodamine B assay; settings: 786-0, 48 h; in short: as §1
SF-268 = assay: Anticancer activity against human SF268 cells assessed as cell growth at 100 uM after 48 hrs by sulforhodamine B assay; settings: SF-268, 48 h, read-out: Activity
COLO 205 = assay: Growth inhibition of human COLO205 cells after 48 hrs by sulforhodamine B assay; settings: COLO 205, 48 h; in short: as §1
[2] = Growth inhibition of human Hs 578T cells after 48 hrs by sulforhodamine B assay; in short: as §1
SK-OV-3 = assay: Growth inhibition of human SKOV3 cells after 48 hrs by sulforhodamine B assay; settings: SK-OV-3, 48 h; in short: as §1
A549 = assay: Growth inhibition of human A549 cells after 48 hrs by sulforhodamine B assay; settings: A549, 48 h; in short: as §1
DU-145 = assay: Growth inhibition of human DU145 cells after 48 hrs by sulforhodamine B assay; settings: DU-145, 48 h; in short: as §1
MCF7 = assay: Anticancer activity against human MCF7 cells assessed as cell growth at 100 uM after 48 hrs by sulforhodamine B assay; settings: MCF7, 48 h, read-out: Activity
SW-620 = assay: Growth inhibition of human SW620 cells after 48 hrs by sulforhodamine B assay; settings: SW-620, 48 h; in short: as §2
KM12 = assay: Growth inhibition of human KM12 cells after 48 hrs by sulforhodamine B assay; settings: KM12, 48 h; in short: as §1
RXF 393 = assay: Growth inhibition of human RXF393 cells after 48 hrs by sulforhodamine B assay; settings: RXF 393, 48 h; in short: as §1
OVCAR-8 = assay: Growth inhibition of human OVCAR8 cells after 48 hrs by sulforhodamine B assay; settings: OVCAR-8, 48 h; in short: as §1
U-251 = assay: Growth inhibition of human U251 cells after 48 hrs by sulforhodamine B assay; settings: U-251, 48 h; in short: as §2
NCI/ADR-RES = assay: Growth inhibition of human NCI/ADR-RES cells after 48 hrs by sulforhodamine B assay; in short: as §1
LOX IMVI = assay: Growth inhibition of human LOXIMVI cells after 48 hrs by sulforhodamine B assay; in short: as §1
NCI-H460 = assay: Growth inhibition of human NCI-H460 cells after 48 hrs by sulforhodamine B assay; settings: NCI-H460, 48 h; in short: as §1
SR = assay: Growth inhibition of human SR cells after 48 hrs by sulforhodamine B assay; in short: as §2
[3] = read-out: pLC50 (the source's name) (converted)

In the case of `COc1cc(CNc2nc3cc(N)cc(N)c3nc2-c2ccccc2)cc(OC)c1`, the GI50 (NCI-H23) is reported as 16.2 µM, the LC50 (50% net cell kill concentration) (NCI-H23) is reported as greater than 100 µM and the TGI (NCI-H23; read-out: pTGI (converted)) is reported as greater than 100 µM. The GI50 (HCT-116) was 3.09 µM, the LC50 (concentration causing 50% net cell death) (HCT-116) was 72.4 µM and the TGI (HCT-116; read-out: pTGI (converted)) was 11.2 µM. For the same molecule, the GI50 [1] was 2.19 µM, the LC50 [1] was greater than 100 µM and the TGI ([1]; read-out: pTGI (converted)) was 6.17 µM. The GI50 (M14) was 10 µM, the CC50 (M14; [3]) was greater than 100 µM and the TGI (M14; read-out: pTGI (converted)) was 49 µM. The GI50 (TK-10) was 24.5 µM, the CC50 (TK-10; [3]) was greater than 100 µM and the TGI (TK-10; read-out: pTGI (converted)) was 63.1 µM. For the same molecule, the GI50 (OVCAR-5) was 5.89 µM, the CC50 (OVCAR-5; [3]) was greater than 100 µM and the TGI (OVCAR-5; read-out: pTGI (converted)) was 29.5 µM. For the same molecule, the GI50 (SNB-19) was 23.4 µM, the LC50 (SNB-19) was greater than 100 µM and the TGI (SNB-19; read-out: pTGI (converted)) was greater than 100 µM. The GI50 (MDA-MB-435) was 2.14 µM, the TGI (MDA-MB-435; read-out: pTGI (converted)) was 4.27 µM and the GI50 (PC-3) was 3.02 µM. The CC50 (PC-3; [3]) was greater than 100 µM, the TGI (PC-3; read-out: pTGI (converted)) was 14.5 µM and the GI50 (MDA-MB-231) was 2.09 µM. For the same molecule, the CC50 (MDA-MB-231; [3]) was greater than 100 µM, the TGI (MDA-MB-231; read-out: pTGI (converted)) was 6.03 µM and the GI50 (CAKI-1) was 15.8 µM. It also gave a CC50 (CAKI-1; [3]) greater than 100 µM, a TGI (CAKI-1; read-out: pTGI (converted)) greater than 100 µM and a GI50 (SF-295) of 14.1 µM. For the same molecule, the LC50 (50% net cell kill) (SF-295) was 87.1 µM, the TGI (SF-295; read-out: pTGI (converted)) was 35.5 µM and the GI50 (786-0) was 12.6 µM. It also gave a CC50 (786-0; [3]) greater than 100 µM, a TGI (786-0; read-out: pTGI (converted)) of 44.7 µM and a growth at 100 µM (SF-268) of -28%. It also gave a GI50 (COLO 205) of 2.4 µM, an LC50 (50% net cell kill) (COLO 205) greater than 100 µM and a TGI (COLO 205; read-out: pTGI (converted)) of 6.03 µM. The GI50 [2] was 8.51 µM, the CC50 [2, 3] was greater than 100 µM and the TGI ([2]; read-out: pTGI (converted)) was greater than 100 µM. For the same molecule, the GI50 (SK-OV-3) was 15.1 µM, the CC50 (SK-OV-3; [3]) was greater than 100 µM and the TGI (SK-OV-3; read-out: pTGI (converted)) was 53.7 µM. The GI50 (A549) was 33.1 µM, the LC50 (A549) was greater than 100 µM and the TGI (A549; read-out: pTGI (converted)) was greater than 100 µM. For the same molecule, the GI50 (DU-145) was 29.5 µM, the CC50 (DU-145; [3]) was greater than 100 µM and the TGI (DU-145; read-out: pTGI (converted)) was greater than 100 µM. The growth at 100 µM (MCF7) was -72%, the GI50 (SW-620) was 4.47 µM and the CC50 (SW-620; [3]) was greater than 100 µM. For the same molecule, the TGI (SW-620; read-out: pTGI (converted)) was greater than 100 µM, the GI50 (KM12) was 4.27 µM and the LC50 (50% net cell kill) (KM12) was greater than 100 µM. For the same molecule, the TGI (KM12; read-out: pTGI (converted)) was 74.1 µM, the GI50 (RXF 393) was 6.03 µM and the CC50 (RXF 393; [3]) was greater than 100 µM. It also gave a TGI (RXF 393; read-out: pTGI (converted)) of 58.9 µM, a GI50 (OVCAR-8) of 2.82 µM and a CC50 (OVCAR-8; [3]) greater than 100 µM. The TGI (OVCAR-8; read-out: pTGI (converted)) was 8.13 µM, the GI50 (U-251) was 5.13 µM and the LC50 (50% net cell kill) (U-251) was greater than 100 µM. For the same molecule, the TGI (U-251; read-out: pTGI (converted)) was greater than 100 µM, the GI50 (NCI/ADR-RES) was 5.5 µM and the CC50 (NCI/ADR-RES; [3]) was greater than 100 µM. It also gave a TGI (NCI/ADR-RES; read-out: pTGI (converted)) of 33.1 µM, a GI50 (LOX IMVI) of 4.47 µM and an LC50 (LOX IMVI) greater than 100 µM. The TGI (LOX IMVI; read-out: pTGI (converted)) was 81.3 µM, the GI50 (NCI-H460) was 10.5 µM and the LC50 (50% net cell kill) (NCI-H460) was greater than 100 µM. It also gave a TGI (NCI-H460; read-out: pTGI (converted)) greater than 100 µM, a GI50 (SR) of 3.8 µM and an LC50 (concentration giving 50% net cell death) (SR) greater than 100 µM. For the same molecule, the TGI (SR; read-out: pTGI (converted)) was greater than 100 µM.
